In data set [1] the test system is Trypanosoma cruzi. The data set can be described thus: Antitrypanosomal activity against Trypanosoma cruzi Tulahuen 2 epimastigotes assessed as inhibition of parasite growth at 25 uM relative to control. It counts as functional. The settings on record: read-out: GI. The gist of the method:
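Epimastigotes of T. cruzi Tulahuen 2 strain exposed to compound at 25 µM. Growth inhibition is given as percentage relative to untreated parasites. Values are means of three separate experiments, SD under 10%.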

Data set [2] can be described thus: Octanol-water partition coefficient of the compound. The class given is physicochemical.
The test system of data set [3] is Trypanosoma cruzi. The experiment in a line: Antitrypanosomal activity against Trypanosoma cruzi Tulahuen 2 epimastigotes. It counts as functional, organism-based.

SMILES strings stand for the structures. pIC50: −log10 of the molar value.

By logP is commonly meant the decadic logarithm of the partition coefficient of the neutral form, usually between octanol and water. Read a high logP as a more lipophilic compound. In general, pIC50 refers to −log10 of the IC50, conventionally taken in molar units. Low values mean a large IC50, high ones a small IC50.

Turning to `COc1ccc(-c2c(C#N)[n+]([O-])c3cc(F)c(F)cc3[n+]2[O-])cc1`, the inhibition of growth at 25 µM in the data set with Trypanosoma cruzi [1] amounted to 91.6%. The logP in data set [2] came to 2.09. In the data set with Trypanosoma cruzi [3], the pIC50 is 4.92.
With `Cc1cc2c(cc1C)[n+]([O-])c(-c1ccco1)c(C#N)[n+]2[O-]`, the inhibition of growth at 25 µM with Trypanosoma cruzi [1] amounted to 64.7%. Also, the logP in data set [2] stood at 1.1. This compound also gave a pIC50 in the data set on Trypanosoma cruzi [3] of 4.70.
The like results for `Cc1cc2c(cc1C)[n+]([O-])c(-c1ccccc1)c(C#N)[n+]2[O-]` were, in that order, 97.4%, 2.33 and 4.66.
For `N#Cc1c(-c2ccccc2)[n+]([O-])c2cc(Cl)c(Cl)cc2[n+]1[O-]` the same measures were 90%, 2.87 and 4.82.
For `COc1ccc2c(c1)[n+]([O-])c(C#N)c(-c1ccc(Cl)cc1)[n+]2[O-]` the same measures were 111%, 2.09 and 4.84.
Turning to `N#Cc1c(-c2ccco2)[n+]([O-])c2cc(F)c(F)cc2[n+]1[O-]`, the inhibition of growth at 25 µM in the data set with Trypanosoma cruzi [1] turned out to be 70.7%. The logP in data set [2] was found to be 1.38. In addition, the pIC50 with Trypanosoma cruzi [3] was 4.88.
On to `N#Cc1c(-c2cccs2)[n+]([O-])c2ccc(C(F)(F)F)cc2[n+]1[O-]`, for which the inhibition of growth at 25 µM in the data set with Trypanosoma cruzi [1] was 100%. This compound gave a logP in data set [2] of 2.27. In the data set with Trypanosoma cruzi [3], this compound showed a negative-log IC50 (pIC50) of 5.11.
For `N#Cc1c(-c2ccccc2)[n+]([O-])c2ccc(C(F)(F)F)cc2[n+]1[O-]` the same measures were 100%, 2.72 and 4.82.
The like results for `COc1ccc(-c2c(C#N)[n+]([O-])c3cc(C)ccc3[n+]2[O-])cc1` were, in that order, 94.6%, 1.82 and 4.72.
For `Cc1ccc(-c2c(C#N)[n+]([O-])c3cc(C)ccc3[n+]2[O-])cc1` the same measures were 41.6%, 2.33 and 4.30.
For `N#Cc1c(-c2ccco2)[n+]([O-])c2ccc(F)cc2[n+]1[O-]`, the inhibition of growth at 25 µM in the data set on Trypanosoma cruzi [1] came to 83.4%. The logP in data set [2] was 0.983. The same compound had a negative logarithm of the IC50 (pIC50) with Trypanosoma cruzi [3] of 4.83.
For `N#Cc1c(-c2cccs2)[n+]([O-])c2cc(Cl)c(Cl)cc2[n+]1[O-]` the same measures were 78.5%, 2.41 and 4.98.
The like results for `N#Cc1c(-c2ccc(Cl)cc2)[n+]([O-])c2cc(Cl)c(Cl)cc2[n+]1[O-]` were, in that order, 89.8%, 3.1 and 4.86.
For `N#Cc1c(-c2ccc(Cl)cc2)[n+]([O-])c2ccc(Cl)cc2[n+]1[O-]` the same measures were 97.5%, 2.87 and 4.82.
`COc1ccc(-c2c(C#N)[n+]([O-])c3ccccc3[n+]2[O-])cc1`: the inhibition of growth at 25 µM with Trypanosoma cruzi [1] amounted to 110%. In data set [2], the logP was 1.58. The same compound gave a negative-log IC50 (pIC50) with Trypanosoma cruzi [3] of 4.71.
For `N#Cc1c(-c2ccco2)[n+]([O-])c2ccc(Cl)cc2[n+]1[O-]` the same measures were 64.5%, 1.11 and 4.72.
For `COc1ccc2c(c1)[n+]([O-])c(C#N)c(-c1ccco1)[n+]2[O-]` the same measures were 33.4%, 0.354 and less than 4.60.
For `N#Cc1c(-c2ccc(Cl)cc2)[n+]([O-])c2ccccc2[n+]1[O-]` the same measures were 97.1%, 2.35 and 4.74.
For `N#Cc1c(NC(=O)c2cccs2)[n+]([O-])c2cc(F)c(F)cc2[n+]1[O-]`, the inhibition of growth at 25 µM in the data set with Trypanosoma cruzi [1] turned out to be 92.4%. Also, in data set [2], the logP worked out at 1.62. Moreover, the pIC50 in the data set with Trypanosoma cruzi [3] was 4.97.
On to `Cc1ccc2c(c1)[n+]([O-])c(C#N)c(-c1ccc(Cl)cc1)[n+]2[O-]`, for which the inhibition of growth at 25 µM with Trypanosoma cruzi [1] turned out to be 88.4%. In data set [2], this compound returned a logP of 2.6. Also, in the data set with Trypanosoma cruzi [3], the negative-log IC50 (pIC50) is 4.76.
Regarding `N#Cc1c(-c2ccccc2)[n+]([O-])c2ccc(F)cc2[n+]1[O-]`, the inhibition of growth at 25 µM in the data set on Trypanosoma cruzi [1] turned out to be 89.4%. The logP in data set [2] came to 2.23. Besides, the pIC50 in the data set with Trypanosoma cruzi [3] is 4.81.
The like results for `COc1ccc2c(c1)[n+]([O-])c(C#N)c(-c1ccc(C)cc1)[n+]2[O-]` were, in that order, 112%, 1.82 and 4.72.
For `N#Cc1c(-c2ccc(OC(F)(F)F)cc2)[n+]([O-])c2ccc(Cl)cc2[n+]1[O-]` the same measures were 89.1%, 2.45 and 5.08.
The like results for `N#Cc1c(NC(=O)c2ccco2)[n+]([O-])c2cc(F)c(F)cc2[n+]1[O-]` were, in that order, 53.1%, 0.868 and 4.72.
For `N#Cc1c(-c2ccc(F)cc2)[n+]([O-])c2cc(F)c(F)cc2[n+]1[O-]`, the inhibition of growth at 25 µM in the data set on Trypanosoma cruzi [1] stood at 29.4%. This compound also came in with a logP in data set [2] of 2.74. In the data set with Trypanosoma cruzi [3], this compound gave a pIC50 of 4.44.
For `N#Cc1c(-c2ccccc2)[n+]([O-])c2ccc(Cl)cc2[n+]1[O-]`, in the data set on Trypanosoma cruzi [1], the inhibition of growth at 25 µM is 97.8%. Moreover, the logP in data set [2] is 2.35. In addition, the pIC50 in the data set with Trypanosoma cruzi [3] was 4.74.
As to `N#Cc1c(-c2ccc(OC(F)(F)F)cc2)[n+]([O-])c2ccc(F)cc2[n+]1[O-]`, the inhibition of growth at 25 µM with Trypanosoma cruzi [1] amounted to 80.2%. Also, the logP in data set [2] came out at 2.33. In the data set with Trypanosoma cruzi [3], this compound showed a pIC50 of 4.88.
